Bioassay records as filed in PubChem BioAssay.
In the library only some 3.5% were active in any assay of this set; here they are far more common.
MrgX1 agonist = human MrgX1 receptor agonism, primary screen | Q96LB2 | MrgX1-HEK293 cells, Fluo-4 calcium fluorescence, agonist mode; hits give high values | B-score at 10 µM | 310,000 compounds, 0.44% hits | AID 588627;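 active = calcium response B-score plate-corrected fluorescence ratio at least 3 library SD, with starting fluorescence B-score inside 5 SD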
Target sequence (Q96LB2 whole entry, looked up): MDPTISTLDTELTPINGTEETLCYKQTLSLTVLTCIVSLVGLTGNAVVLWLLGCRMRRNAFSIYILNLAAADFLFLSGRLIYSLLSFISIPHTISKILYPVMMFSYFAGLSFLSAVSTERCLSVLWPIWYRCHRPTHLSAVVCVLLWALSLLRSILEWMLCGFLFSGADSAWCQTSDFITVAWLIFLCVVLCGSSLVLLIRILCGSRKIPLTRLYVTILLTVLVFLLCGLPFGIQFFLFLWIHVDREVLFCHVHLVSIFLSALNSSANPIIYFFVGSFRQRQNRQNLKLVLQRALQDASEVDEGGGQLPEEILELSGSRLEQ
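Material: MrgX1-expressing HEK293 cells; input: 15,000 cells per well; doses: test compound given as first of three sequential additions; schedule: overnight plating before 1 h dye loading; technique: Fluo-4 NW calcium-flux fluorescence, kinetic read; evaluation: baseline-normalised fluorescence change ratio, B-scored; control set: plate-wise positive and negative controls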
MrgX1 PAM = human MrgX1 positive allosteric modulation, primary screen; Q96LB2; MrgX1-HEK293, Fluo-4 calcium flux, FDSS; hits give high values; B-score at 10 µM; 310,000 compounds, 0.63% hits;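 active = plate-corrected calcium response at least 3 library SD above typical, normal starting fluorescence, not activating the receptor alone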;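 also: compound read alongside a low EC10 to EC30 dose of BAM8-22 agonist; peak minus trough fluorescence over baseline measured at the second addition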
MrgX1 antagonist = antagonists of human MrgX1 receptor. B-score at 10 µM. 310,000 compounds, 1.3% hits. Q96LB2. AID 588676. MRGX1-HEK293 calcium flux, Fluo-4, BAM8-22 antagonism; hits give low values;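 active = calcium-response B-score plate-corrected more than 3 library SD below zero, starting fluorescence within 5 deviations, no agonist response on first addition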;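 also: peak minus trough fluorescence over baseline after final BAM8-22 challenge near maximal dose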
RGS4 inh = human RGS4 inhibition | P49798 | HEK293 M3R/RGS4 inducible, Fluo-4 calcium flux; hits give high values; triggered by carbachol at its EC20 | B-score at 10 µM | 310,000 compounds, 0.45% hits;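 active = B-score, a plate-corrected calcium signal, over three deviations above library mean, with baseline fluorescence within five deviations of library mean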;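 also: RGS4 expression induced by doxycycline in cells with stable M3 receptor; B-score is computed from the integrated fluorescence ratio over baseline after carbachol; higher B-score means a larger calcium signal and so more RGS4 inhibition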
Target sequence (P49798 whole entry, looked up): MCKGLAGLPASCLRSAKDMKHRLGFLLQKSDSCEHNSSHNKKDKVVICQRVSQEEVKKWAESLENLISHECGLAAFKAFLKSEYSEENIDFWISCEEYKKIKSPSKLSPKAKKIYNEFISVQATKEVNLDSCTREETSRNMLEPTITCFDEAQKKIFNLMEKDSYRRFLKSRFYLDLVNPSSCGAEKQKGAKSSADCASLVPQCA
RGS4 pot = RGS4 potentiation or activation; B-score at 10 µM; 310,000 compounds, 0.92% hits; HEK293 M3R/inducible RGS4, carbachol calcium flux Fluo4; hits give low values; AID 463111;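 active = B-score of the integrated calcium signal more than 4 SD below the library mean, with starting fluorescence not abnormally high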;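 also: negative B-score means reduced calcium response which marks RGS4 activation or potentiation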
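Assay system: HEK293 FlpIn-TREx cells, stable M3R, doxycycline-inducible RGS4 / Probe or stimulus: carbachol, ECmax concentration / Times: overnight RGS4 induction, 30 min dye load 37 °C, 20 min compound RT / Signal: kinetic calcium fluorescence imaging with Fluo4-AM dye, 2 µM / Measure: Agonist-evoked peak-minus-minimum fluorescence over baseline, integrated ratio, B score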
MrgX1 ant reconf = human MrgX1 receptor antagonism, re-confirmation screen; shares compounds with MrgX1 antagonist; MrgX1-HEK293, BAM8-22 calcium flux, Fluo-4; hits give low values; remaining BAM8-22 calcium response % of control (hits give low values), % at 10 µM; 2,300 compounds, 19% hits;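 active = remaining agonist calcium response no higher than 100% minus 3 SD of agonist-only control wells, with starting fluorescence near control levels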;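 also: agonist BAM8-22 given at a near maximal EC90 to ECmax level; peak minus minimum fluorescence divided by baseline after agonist addition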
HEK293 Ca flux = MrgX1 antagonist counter-screen hit in parental HEK293 cells; shares compounds with MrgX1 antagonist; Fluo-4 calcium fluorescence, FDSS; AID 624111; fluorescence ratio F(max-min)/F0 at 10 µM; 4,000 compounds, 2% hits;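 active = duplicate-averaged calcium fluorescence ratio at least three times the standard deviation of buffer wells, a nonspecific response in parental cells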
HEK293 Ca counter = counter-screen for MrgX1 allosteric activators: effect in parental HEK293 cells. shares compounds with MrgX1 antagonist. parental HEK293 calcium flux, Fluo-4 fluorescence ratio; hits give high values. 4,000 compounds, 0.4% hits. fluorescence ratio F(max-min)/F0 at 10 µM;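 active = calcium fluorescence ratio, averaged over duplicates, at least 3 SD of the buffer-well ratio, meaning a nonspecific response in receptor-free cells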;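 also: untransfected parental HEK293 lacking MrgX1 used as counterscreen for MrgX1 allosteric activators; fluorescence change taken during the second addition on a kinetic imager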
HEK293 Ca cntr2 = counter-screen for MrgX1 activators: effect in parental HEK293 cells. fluorescence ratio F(max-min)/F0 at 10 µM. 4,000 compounds, 8.7% hits. Fluo-4 calcium fluorescence (FDSS); hits give high values. shares compounds with MrgX1 antagonist. AID 624115;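 active = calcium fluorescence ratio at least three times the spread of buffer wells, meaning a non-specific response in parental cells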
Each line names hits and unclear results; the compound was inactive in the other large screens (follow-up assays come after a bar, where shown).

CCCCOc1ccc(N=Cc2ccc[nH]2)cc1	none
COc1ccc(OC)c(NC(=O)Cn2cc(C=O)c3ccccc32)c1	none
CCCc1cc(=O)[nH]c(SCCN2C(=O)c3ccccc3C2=O)n1	MrgX1 antagonist -5.3 | MrgX1 ant reconf inactive | HEK293 Ca flux inactive | HEK293 Ca counter inactive | HEK293 Ca cntr2 inactive
O=C(NCCCn1ccnc1)c1cc(S(=O)(=O)N2CCOCC2)c(Cl)cc1Cl	MrgX1 antagonist -5.1 | MrgX1 ant reconf inactive | HEK293 Ca flux inactive | HEK293 Ca counter inactive | HEK293 Ca cntr2 inactive
O=C(NC1=NCCS1)c1cccc(S(=O)(=O)N2CCc3ccccc32)c1	MrgX1 antagonist -4.94 | MrgX1 ant reconf inactive | HEK293 Ca flux inactive | HEK293 Ca counter inactive | HEK293 Ca cntr2 inactive
CCCCc1n[nH]c(=S)n1Cc1ccc(Cl)cc1	MrgX1 antagonist -5.7 | MrgX1 ant reconf inactive | HEK293 Ca flux inactive | HEK293 Ca counter inactive | HEK293 Ca cntr2 inactive
O=C(CCC1CCCC1)NCc1cccs1	none
O=C(O)c1ccc(NC2=C(Cl)C(=O)c3ccccc3C2=O)cc1	MrgX1 antagonist -18, RGS4 pot -7.3 | MrgX1 ant reconf 14% | HEK293 Ca flux inactive | HEK293 Ca counter inactive | HEK293 Ca cntr2 inactive
Clc1ccc(-n2nnnc2-c2cnc(-c3ccncc3)nc2-c2cccs2)cc1	none
NS(=O)(=O)c1cccc(NC(=O)Nc2ccc(Cl)cc2)c1	MrgX1 antagonist -6.26 | MrgX1 ant reconf 82.9% | HEK293 Ca flux inactive | HEK293 Ca counter inactive | HEK293 Ca cntr2 inactive
O=C(CCN1C(=O)c2ccccc2C1=O)Nc1sc2c(c1C(=O)NCc1ccco1)CCCC2	MrgX1 antagonist -4.85 | MrgX1 ant reconf inactive | HEK293 Ca flux inactive | HEK293 Ca counter inactive | HEK293 Ca cntr2 inactive
O=C(Cc1ccccc1)NC1CCSc2ccccc21 (centres undefined)	none
Cc1ccc(C(=O)OCc2nnc(-c3ccccc3)o2)cc1S(=O)(=O)N1CCOCC1	MrgX1 antagonist -4.6 | MrgX1 ant reconf 83% | HEK293 Ca flux inactive | HEK293 Ca counter inactive | HEK293 Ca cntr2 inactive
O=C(Nn1c(C2CCCCC2)nc2ccccc2c1=O)c1ccc([N+](=O)[O-])cc1	none
CC(/C=N/n1c(-c2cccnc2)n[nH]c1=S)=C\c1ccccc1	none
CCOc1ccc(-c2nnn(CC(=O)c3cc(OC)ccc3OC)n2)cc1	MrgX1 antagonist -4.68 | MrgX1 ant reconf 81.1% | HEK293 Ca flux inactive | HEK293 Ca counter inactive | HEK293 Ca cntr2 inactive
Oc1c(Cl)cc(Cl)cc1CNn1cnnc1	none
COc1ccc(S(=O)(=O)Nc2cccnc2)cc1	none
COc1ccc2nc(Nc3nc(CSc4nc5ccccc5[nH]4)cc(=O)[nH]3)nc(C)c2c1	none
COC(=O)C1CSC(C(=O)OC)N1C(=O)CN1CCN(c2ccccc2)CC1 (centres undefined)	MrgX1 antagonist -8.1 | MrgX1 ant reconf 77% | HEK293 Ca flux inactive | HEK293 Ca counter inactive | HEK293 Ca cntr2 inactive
O=C(/C=C/c1ccc(S(=O)(=O)N2CCOCC2)cc1)NCc1ccc(Cl)cc1	none
CC1(C)Oc2ccc3ccc(=O)oc3c2C(/C=N/O)=C1Cl	none
Cc1nc(NC(=O)c2ccccc2)sc1-c1csc(Nc2cccc(F)c2)n1	none
CCOC(=O)N1CCC(NC(=O)c2ccc3c(c2)N(C)C(=O)/C(=C/c2cccc(OC)c2)S3)CC1	none
Cc1sc2ncnc(N3CCC(C(=O)Nc4ccc(C#N)cc4)CC3)c2c1C	MrgX1 antagonist -5.3 | MrgX1 ant reconf inactive | HEK293 Ca flux inactive | HEK293 Ca counter inactive | HEK293 Ca cntr2 inactive
O=C(Nc1ccc(Cl)cc1)c1cc2c(cc1O)[nH]c1ccccc12	MrgX1 antagonist -4.89 | MrgX1 ant reconf 54.0% | HEK293 Ca flux inactive | HEK293 Ca counter inactive | HEK293 Ca cntr2 inactive
CC(=O)c1cccc(NC(=O)Oc2ccccc2)c1	MrgX1 antagonist -7.8 | MrgX1 ant reconf inactive | HEK293 Ca flux inactive | HEK293 Ca counter inactive | HEK293 Ca cntr2 inactive
CC(C)c1ccc(/C=C2\CC/C(=C\C=N\N(C)C)C2=O)cc1	none
Cc1cccc(NC(=S)NC(C)CCc2ccccc2)c1 (centres undefined)	MrgX1 antagonist -7.76 | MrgX1 ant reconf inactive | HEK293 Ca flux inactive | HEK293 Ca counter inactive | HEK293 Ca cntr2 inactive
Cc1ccc(-c2csc(N(CC3CCCO3)C(=O)c3ccco3)n2)cc1 (centres undefined)	MrgX1 antagonist -4.7 | MrgX1 ant reconf inactive | HEK293 Ca flux inactive | HEK293 Ca counter inactive | HEK293 Ca cntr2 inactive
O=C(c1ccco1)N1CCN(Cc2nc3ccccc3c(=O)n2-c2ccc(F)cc2)CC1	none
CCc1ccc(S(=O)(=O)/N=C2\C=C(Nc3ccc(C(=O)O)cc3)C(=O)c3ccccc32)cc1	MrgX1 antagonist -7.7 | MrgX1 ant reconf 85% | HEK293 Ca flux inactive | HEK293 Ca counter inactive | HEK293 Ca cntr2 inactive
CC(=O)c1cc(C#N)c(N2CCOCC2)nc1C	MrgX1 antagonist -4.59 | MrgX1 ant reconf inactive | HEK293 Ca flux inactive | HEK293 Ca counter inactive | HEK293 Ca cntr2 inactive
CCOP(=O)(OCC)C(NC(=O)Nc1c(C)cc(C)cc1C)c1ccccc1 (centres undefined)	none
CCOC(=O)C1CCN(C(=O)C2CCCN(S(=O)(=O)c3ccc(OCC)c(Cl)c3)C2)CC1 (centres undefined)	none
CCN(C(=S)NC(=O)c1ccccc1Br)C1CCCCC1	none
Cc1ccc(S(=O)(=O)N(CC(=O)NC2CC2)c2ccc(C)c(Cl)c2)cc1	MrgX1 antagonist -4.99 | MrgX1 ant reconf inactive | HEK293 Ca flux inactive | HEK293 Ca counter inactive | HEK293 Ca cntr2 inactive
CCCC[C@@H]1CNC(=O)C(=O)N1CC(C)(C)C	MrgX1 antagonist -7.17 | MrgX1 ant reconf inactive | HEK293 Ca flux inactive | HEK293 Ca counter inactive | HEK293 Ca cntr2 inactive
COC(=O)c1sc(NC(=O)c2ccc(Cn3cc(Cl)cn3)o2)c(C#N)c1C	MrgX1 antagonist -4.6 | MrgX1 ant reconf inactive | HEK293 Ca flux inactive | HEK293 Ca counter inactive | HEK293 Ca cntr2 inactive
CC(=O)c1c[nH]c2ccc(C)cc2c1=O	MrgX1 antagonist -4.9 | MrgX1 ant reconf 70% | HEK293 Ca flux inactive | HEK293 Ca counter inactive | HEK293 Ca cntr2 inactive
Cc1ccc(C(CC(=O)c2ccc(Cl)cc2)C(=O)O)cc1 (centres undefined)	none
O=C(OCc1c(F)cccc1Cl)c1cnc2ccccc2n1	none
O=C(Nc1nnc(C2CC2)s1)c1ccc(Cl)c(S(=O)(=O)N2CCc3ccccc3C2)c1	MrgX1 antagonist -6.4 | MrgX1 ant reconf 63% | HEK293 Ca flux inactive | HEK293 Ca counter inactive | HEK293 Ca cntr2 inactive
